TRPC6 inhibitor: blocks the mouse TRPC6 cation channel. B-score at 10 µM. HEK293-TRPC6, membrane potential dye, ACh-evoked depolarization; stronger effect = lower value. 1.1% of 310,000 active. AID 2553;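 active = B-score under library mean minus 3 SD, initial fluorescence not abnormally high, positive integrated signal ratio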;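 note: B-score derived from integrated fluorescence ratio over the kinetic read; more negative B-score means stronger inhibition of depolarization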
TRPC4 agonist: activators of mouse TRPC4 channel | Q9QUQ5 | HEK293 TRPC4beta/mu-opioid, Fluo4 calcium fluorescence; stronger effect = higher value | B-score at 10 µM | 0.49% of 310,000 active | AID 2237;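 active = B-score above 5 SD of library B-scores, and initial fluorescence ratio not above library mean plus 5 SD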;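 note: positive B-score marks a calcium rise read as TRPC4 activation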
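Technique: kinetic Fluo4 calcium fluorescence; Test system: TRPC4beta and mu-opioid receptor HEK293 stable cells; Measure: B-scored integrated calcium fluorescence ratio; Benchmarks: low control buffer alone, high control maximal DAMGO; Schedule: 45 min room-temperature Fluo4 loading, 110 s read.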
TRPC4 block: inhibitors of mouse TRPC4 channel | HEK293 TRPC4beta/mu-opioid, DAMGO-evoked Fluo4 calcium flux; stronger effect = lower value | Q9QUQ5 | 0.39% of 300,000 active | B-score at 10 µM;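 active = B-score over 3 SD under the library average, no early fluorescence shift, positive overall ratio signal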
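test system = HEK293 cells with stable TRPC4beta plus mu-opioid receptor expression | detection = Fluo4 Ca2+ flux fluorescence | read-out = integrated fluorescence ratio relative to baseline, converted to per-well B score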
TRPC4 potent: allosteric potentiators of mouse TRPC4 channel; Q9QUQ5; AID 2227; B-score at 10 µM; 0.42% of 310,000 active; HEK293 TRPC4beta/mu-opioid, DAMGO EC20, Fluo-4 Ca2+ flux; stronger effect = higher value;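 active = B-score of calcium response area above 5 SD of library B-scores, with initial fluorescence ratio within 5 SD of library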;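 note: B-score of integrated fluorescence ratio over time as area under calcium response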
TRPC6 act: activators of mouse TRPC6 channel | HEK293-TRPC6 membrane potential dye fluorescence; stronger effect = higher value | 0.13% of 310,000 active | AID 2550 | B-score at 10 µM | Q61143;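 active = B-score of the integrated fluorescence ratio above library mean plus 3 SD, and starting fluorescence ratio within library mean plus 5 SD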;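 note: higher score means more depolarization so channel activation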
HEK293 MPD ctr: counter-screen for TRPC6 modulators: effect in parental HEK293 cells | membrane potential dye fluorescence | 51% of 2,400 active | membrane potential signal change, % at 10 µM | shares compounds with TRPC6 inhibitor | AID 488924;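 active = membrane potential signal moves up or down beyond 5 SD from buffer-only wells, on both duplicate plates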
HEK293 MPD ctr 2: second counter-screen for TRPC6 modulators: effect in parental HEK293 cells; membrane potential dye fluorescence; after compound, maximal acetylcholine stimulation; shares compounds with TRPC6 inhibitor; 14% of 2,400 active; inhibition, % at 10 µM;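 active = membrane potential signal drops by more than 5 SD from the mean control signal, in both duplicate plates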;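 note: plate controls were acetylcholine ECmax control wells for no effect and buffer only wells for full effect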
TRPC4 ctr mod: selectivity of TRPC6 modulators against mouse TRPC4 | shares compounds with TRPC6 inhibitor | HEK293 TRPC4/mu-opioid, membrane potential fluorescence | percent change from control (negative = decrease, positive = increase), % at 10 µM | 69% of 2,400 active | AID 488927;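 active = membrane potential signal moved up or down beyond 5 SD of buffer control wells, in both duplicate plates, actives on both sides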;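 note: plate controls were assay buffer wells for no effect and DAMGO maximal-effect wells for full effect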
TRPC4/MOR inh 2: second check of whether TRPC6 modulators also affect mouse TRPC4; HEK293 TRPC4/mu-opioid, membrane potential dye fluorescence; stimulated with maximal-effect DAMGO; 55% of 2,400 active; inhibition, % at 10 µM; shares compounds with TRPC6 inhibitor;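 active = drop in membrane potential signal beyond 5 SD of the control wells in both duplicate plates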;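 note: TRPC4 counter screen for TRPC6 hits run under conditions tuned for TRPC6 not TRPC4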
TRPC6 inh conf: confirmation of mouse TRPC6 inhibitors | shares compounds with TRPC6 inhibitor | HEK293-TRPC6, membrane potential dye, ACh-evoked depolarization | inhibition, % at 10 µM | 43% of 3,300 active | AID 488960;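 active = fluorescence ratio falls more than 5 SD below the full-stimulation control mean, in both duplicate runs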;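 note: integrated fluorescence ratio of peak minus minimum over baseline after agonist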
TRPC6 act conf: confirmation of mouse TRPC6 activators | shares compounds with TRPC6 inhibitor | activation, % at 10 µM | HEK293-TRPC6 membrane potential dye fluorescence, FDSS | 11% of 2,800 active;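 active = ratio signal rise beyond 5 SD above unstimulated control wells' mean, seen in both duplicate runs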;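 note: plate controls were buffer EC0 wells for no effect and acetylcholine ECmax response for full effect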
* = called active by the depositor; i = inactive; / = no result given; + = active, no number. Shown are actives, neighbours in structure and some others; about 2.3% of the full set was active somewhere.

SMILES | TRPC6 inhibitor | TRPC4 agonist | TRPC4 block | TRPC4 potent | TRPC6 act | HEK293 MPD ctr | HEK293 MPD ctr 2 | TRPC4 ctr mod | TRPC4/MOR inh 2 | TRPC6 inh conf | TRPC6 act conf
COc1cc(OC)c(/C=N/N2CCN(c3ccccc3OC)CC2)c(OC)c1 | i | i | i | i | i | / | / | / | / | / | /
c1csc(Cc2nc3ccccc3[nH]2)c1 | -14* | i | i | i | i | i | i | i | i | i | i
O=[N+]([O-])c1ccc(NC2CCN(Cc3ccccc3)CC2)c([N+](=O)[O-])c1 | -6.7* | i | i | i | i | -90%* | i | -17%* | 52%* | i | i
N=c1c(-c2nc3ccccc3[nH]2)cc(C(=O)c2cccs2)nn1-c1ccc(Cl)cc1 | -6.2* | i | i | i | i | i | i | -19%* | 56%* | i | i
CC(C)(CC(=O)O)CC(=O)N1CCCN(c2nccc(C(F)(F)F)n2)CC1 | i | i | i | i | i | / | / | / | / | / | /
Cc1ccc(C(C(=O)NC(C)(C)C)N(Cc2ccco2)C(=O)CCC(=O)Nc2ccccn2)cc1 (stereo unspecified) | i | i | i | i | i | / | / | / | / | / | /
CCc1cc(OCCOCCN(C)C)ccc1Cl | i | i | i | 15* | i | / | / | / | / | / | /
COc1ccc(CCNCC2C(Oc3ccc(Cl)cc3)C(=O)N2c2ccccc2C)cc1OC (stereo unspecified) | i | i | i | i | i | / | / | / | / | / | /
Cc1ccc(C)c(NC(=S)NCCN(C2CCCCC2)C2CCCC2)c1 | -5.2* | i | i | i | i | 172%* | i | 32%* | 48%* | i | /
NC(=O)Cc1nc(-c2ccccc2)cs1 | i | i | i | i | i | / | / | / | / | / | /
CCOC(=O)c1ccccc1NC(=O)c1ccc(F)cc1 | i | i | i | i | i | / | / | / | / | / | /
CC1CCN(CCCNC(=O)c2coc3nc4ccccc4nc23)CC1 | -5.1* | i | i | i | i | i | i | -16%* | 46%* | i | i
COc1ccc([C@H]2/C=C\CN(S(=O)(=O)c3ccc4ccccc4c3)[C@@H](C)C(=O)N2Cc2ccc(F)cc2)cc1 | i | i | i | i | i | / | / | / | / | / | /
CC(=O)Nc1ccc(Nc2nc(C)nc3c2oc2ccccc23)cc1 | i | i | i | i | i | / | / | / | / | / | /
O=C(O)COc1ccccc1C(Nc1cccnc1)c1cc(Cl)c2cccnc2c1O (stereo unspecified) | i | i | i | i | i | / | / | / | / | / | /
CCN(C1CCCCC1)S(=O)(=O)c1ccc(S(=O)(=O)N2CCN(CCC#N)CC2)cc1 | -5.5* | i | i | i | i | i | i | 10%* | i | 38%* | i
N=c1c(C(=O)NCC2CCCO2)cc2c(=O)n3ccccc3nc2n1Cc1cccnc1 (stereo unspecified) | -7.5* | i | i | i | i | i | 84%* | -100%* | 33%* | 50%* | i
COc1ccc2ccccc2c1CNC(C)c1ccccc1 (stereo unspecified) | i | i | i | i | i | / | / | / | / | / | /
Cc1cc(C)c(S(=O)(=O)N2CCN(C(=O)c3cccs3)CC2)c(C)c1 | i | i | i | i | i | / | / | / | / | / | /
